Our source for the minimal effective dose and Activity values is ChEMBL document CHEMBL2331234, “Novel analgesic/anti-inflammatory agents: 1,5-diarylpyrrole nitrooxyalkyl ethers and related compounds as cyclooxygenase-2 inhibiting nitric oxide donors” (J Med Chem, 2013).

Molecules are shown by their SMILES.

Common to all, as to format: functional
Test [1] relates to Mus musculus. Description: Antinociceptive activity in po dosed Swiss albino mouse assessed as reduction in number of acetic acid-induced writhing counted 5 mins after acetic acid challenge counted for 10 mins. As to conditions: read-out: MED. The procedure, abridged: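 Male Swiss albino mice (23-25 g) dosed orally, then given 0.6% acetic acid (10 mL/kg) ip. Stretching movements counted for 10 min, starting 5 min after the acetic acid. Control group received CMC. At least 7 mice/group; mean ± SEM, ANOVA with Fisher's PLSD.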
For orientation: An intraperitoneal irritant provokes the stretching counted in writhing tests.

The test system of test [2] is Rattus norvegicus. As to the kind of experiment: Antiinflammatory activity in Sprague-Dawley/Wistar rat assessed as decrease in carrageenan-induced paw edema at 3 mg/kg, po administered 3 hrs 30 mins after carrageenan-challenge measured after 60 mins (reference value: 2.48 +/- 0.06 mL). A general note: In the carrageenan paw model, swelling and tenderness develop within hours.

For test [3], the system named is Rattus norvegicus. Description: Antiinflammatory activity in Sprague-Dawley/Wistar rat assessed as decrease in carrageenan-induced paw edema at 10 mg/kg, po administered 3 hrs 30 mins after carrageenan-challenge measured after 60 mins (reference value: 2.48 +/- 0.06 mL).
In test [4] the test system is Rattus norvegicus. As to the kind of experiment: Antiinflammatory activity in Sprague-Dawley/Wistar rat assessed as decrease in carrageenan-induced hyperalgesia at 3 mg/kg, po administered 4 hrs after carrageenan-challenge measured after 120 mins (reference value: 31.4 +/- 3.7 g).
Test [5] deals with Rattus norvegicus. Description: Antiinflammatory activity in Sprague-Dawley/Wistar rat assessed as decrease in carrageenan-induced hyperalgesia at 3 mg/kg, po administered 4 hrs after carrageenan-challenge measured after 60 mins (reference value: 33.9 +/- 3.7 g).
Test [6] has as its system Rattus norvegicus. Description: Antiinflammatory activity in Sprague-Dawley/Wistar rat assessed as decrease in carrageenan-induced hyperalgesia at 3 mg/kg, po administered 4 hrs after carrageenan-challenge measured after 30 mins (reference value: 34.8 +/- 3.0 g).
Test [7] concerns Rattus norvegicus. As to the kind of experiment: Antiinflammatory activity in Sprague-Dawley/Wistar rat assessed as decrease in carrageenan-induced hyperalgesia at 10 mg/kg, po administered 4 hrs after carrageenan-challenge measured after 120 mins (reference value: 31.4 +/- 3.7 g).
In test [8] the test system is Rattus norvegicus. As to the kind of experiment: Antiinflammatory activity in Sprague-Dawley/Wistar rat assessed as decrease in carrageenan-induced hyperalgesia at 10 mg/kg, po administered 4 hrs after carrageenan-challenge measured after 60 mins (reference value: 33.9 +/- 3.7 g).
Test [9] relates to Rattus norvegicus. Description: Antiinflammatory activity in Sprague-Dawley/Wistar rat assessed as decrease in carrageenan-induced hyperalgesia at 10 mg/kg, po administered 4 hrs after carrageenan-challenge measured after 30 mins (reference value: 34.8 +/- 3.0 g).

For the compound `Cc1ccc(-c2cc(C(F)(F)F)nn2-c2ccc(S(N)(=O)=O)cc2)cc1` [CELECOXIB], the minimal effective dose in test [1] amounted to 3 mg/kg. Further, the Activity was 2.35 mL in [2]; 1.45 mL in [3]; 40.7 g in test [4]; 41.6 g in test [5]; 44.3 g in test [6]; 39.8 g in test [7]. For the same compound, the Activity in test [8] came out at 48.3 g; in test [9], 52.9 g.
